# Bioassay records deposited in PubChem by several laboratories.
# Shown are actives, neighbours in structure and some others; about 2.9% of the full set was active somewhere.
# Wee1 stabilizer – human Wee1 degradation inhibition, primary screen; P30291; HeLa Luc-Wee1K328M stability, luciferase luminescence; 100% = proteasome inhibitor MG132 effect; reporter increase, % at 5 µM; 1.2% of 220,000 active; AID 1321;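 active means activation above the mean of all tested compounds plus 3 SD, set per screening run, cut at about 8.8% in these data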;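 further: cells exposed to compound for 20 h before luminescence read; 0% = DMSO alone and 100% = MG132 at 30 µM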
# Runt-CBFb FRET – Runt domain-CBFb interaction inhibition; Q01196+Q13951; Cerulean-Runt/Venus-CBFb FRET ratio 530/480, 1 h; inhibition, % at 20 µM; 0.46% of 220,000 active; AID 1496;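 active means inhibition over about 50% at 20 µM in the single-dose screen, limit read from the data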;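 further: 0% = DMSO wells and 100% = excess unlabeled CBFb competitor control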
#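 test system = Cerulean-tagged RUNX1 Runt domain (FRET donor) fusion protein | reagent = Venus-CBFb binding partner, 100 nM | incubation = protein complex preformed 1 h, compound exposure 1 h, room temperature, dark | detection = FRET fluorescence | read-out basis = loss of energy transfer signal | controls = 5 µM unlabeled CBFb as full-inhibition high control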
# RanGTP-Imp inh – inhibitors of RanGTP-importin-beta interaction, primary screen, biochemical, FRET, CFP-Ran, YFP-importin-beta, homogeneous | 1.1% of 300,000 active | cell-free CFP-Ran/YFP-importin-beta FRET ratio | AID 2216 | inhibition, % (no concentration beside the values);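 active means more than half of the replicate wells show a fall in the fluorescence ratio signal beyond about 16%, limit read from the data, passing the limit was not always enough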;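 further: 0% = DMSO wells and 100% = Ran loaded with GDP instead of GTP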
# KLK7 zymogen act – activates the human kallikrein-7 zymogen; P49862; 0.9% of 370,000 active; activation, % at 7 µM; purified proKLK7, EDANS-DABCYL substrate fluorescence; 100% is mature enzyme control, 0% vehicle;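 active means activation above the mean of all tested compounds plus 3 SD, computed per campaign excluding outliers beyond control limits, cut at about 13% in these data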
# Target sequence (P49862 whole entry, looked up): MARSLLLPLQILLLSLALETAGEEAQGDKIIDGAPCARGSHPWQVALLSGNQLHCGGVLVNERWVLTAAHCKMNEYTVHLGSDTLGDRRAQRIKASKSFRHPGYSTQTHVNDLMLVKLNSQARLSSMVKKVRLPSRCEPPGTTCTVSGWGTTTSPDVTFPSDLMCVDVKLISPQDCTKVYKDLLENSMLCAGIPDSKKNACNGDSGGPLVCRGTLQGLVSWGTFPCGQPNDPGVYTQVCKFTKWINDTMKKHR
# Runt-SMMHC FRET – Runt domain-CBFb-SMMHC interaction inhibition. AID 1434. inhibition, % at 20 µM. 0.74% of 220,000 active. Q01196+Q13951. Cerulean-Runt/Venus-CBFb-SMMHC FRET ratio 530/480, 1 h;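 active means mean inhibition across duplicate retests at 20 µM reaching about 50%, limit read from the data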;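 further: 0% = DMSO wells and 100% = wells with excess untagged CBFb-SMMHC; inhibitors lower the FRET ratio by blocking Runt binding to CBFb-SMMHC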
# AI-2 QS modul – Vibrio harveyi AI-2 quorum sensing modulation. Vibrio harveyi JMH597 AI-2 luminescence/OD600 ratio, 9 h; stronger effect = lower value; strain lacks LuxN and CqsS sensors; 0 = neutral-control median. 0.4% of 300,000 active. activity change, % at 7.5 µM; in the data active means activity change below about -75%, passing the limit was not always enough;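 further: luminescence divided by OD600 gain over 9 h not by final OD600 alone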
# Wee1 stab conf – confirmation of human Wee1 degradation inhibitors; shares compounds with Wee1 stabilizer; AID 1410; HeLa Luc-Wee1K328M degradation, luminescence; vehicle 0%, proteasome-blocked wells 100%; activation, % at 5 µM; 4% of 1,100 active; in the data active means activation above about 8.9%
# The depositor's hits bear a star; ? = inconclusive; . = not tested or not shown.
SMILES,Wee1 stabilizer,Runt-CBFb FRET,RanGTP-Imp inh,KLK7 zymogen act,Runt-SMMHC FRET,AI-2 QS modul,Wee1 stab conf
C[C@@H]1C=CCCO[C@]12C(=O)N(CC1CC1)c1ccccc12,.,.,.,0,.,.,.
C/C(CC(=O)Nc1ccc2c(c1)OCO2)=N\NC(=O)c1ccccc1N,12*,9,-1,5,-2,18,-1
CCCOc1ccc(C(C)=O)cc1CN1CCOCC1,12*,0,1,0,2,3,-1
CC1(C)CC(=O)C2=C(C1)N=C1SCCC(=O)N1C2c1cccc([N+](=O)[O-])c1 (configuration not stated),12*,-2,-1,-1,-1,8,0
Cc1nn(C)c(C)c1CN(C)C(=O)c1cc2nc(-c3ccco3)cc(C(F)(F)F)n2n1,-2,-3,5,5,2,9,.
C(=C\c1ccco1)/c1nc2ccccc2[nH]1,14*,-1,-1,-2,-29,8,3
O=C(CCNS(=O)(=O)c1cccs1)N1CCc2ccccc2C1,19*,-1,-3,0,-5,16,1
CCc1[nH]nc2c1C1(CCN(C(=O)OCc3ccccc3)CC1)C(C#N)=C(N)O2,16*,3,6,0,-3,6,2
CCOC(=O)c1ccccc1NC(=O)CN(c1ccc(OCC)cc1)S(C)(=O)=O,12*,.,?,.,.,9,4
CC[C@]1(c2ccc(C)cc2)C(=O)N(C(=O)OC(C)C)N1C(=O)OC(C)C,.,.,.,-1,.,.,.
O=S(=O)(Cc1ccccc1Cl)NCCc1ccc(F)cc1,.,.,-2,0,.,17,.
COc1ccccc1-c1nnc(Nc2nc3c(OC)cccc3s2)o1,15*,2,-3,0,-8,23,4
CCN1CCN(CCCNC(=O)c2cn(CCOC)c(=O)c3c2c2ccccc2n3C)CC1,-2,0,12,.,4,23,.
COCCn1c(SCC(=O)Nc2ccc(F)cc2)nc2c(oc3ccccc32)c1=O,11*,0,-1,0,-2,10,-2
COc1ccc(CNCCNC(=O)c2cccs2)c(OC)c1OC,12*,1,7,0,2,14,-1
Cc1ccc(C(=O)NCC(=O)NCC(c2ccco2)N2CCCCC2)cc1C (configuration not stated),.,.,.,0,.,.,.
O=C(NCc1ccc(F)cc1)c1ccccc1OCc1ccccc1,20*,1,-2,0,-3,12,1
Cc1cc(N2CCN(C(c3ccccc3)c3ccc(Cl)cc3)CC2)n2ncnc2n1 (configuration not stated),12*,-7,4,1,0,21,-1
C#CCNC(=O)C1CCN(c2cc(C)nc(-c3ccccc3)n2)CC1,12*,-2,-1,0,2,15,-1
N#Cc1cnc(SCCc2ccccc2)nc1N,28*,7,?,0,12,-2,2
COc1ccc(NC(=O)CSCC(=O)NCCc2ccccn2)cc1,16*,0,3,-1,-2,17,-1
Cc1cccn2c(=O)c3cc(S(=O)(=O)c4ccccc4)c(=N)n(Cc4cccnc4)c3nc12,.,.,139*,-1,.,20,.
Cc1cc(C)n2cnnc2n1,-2,0,3,0,-3,22,.
C=CCNC(=S)NNC(=O)c1ccc(=O)n(Cc2ccccc2)c1,-1,3,5,0,2,16,.
Cc1cc(C)c2c(N)c(C(=O)C(C)(C)C)sc2n1,13*,93*,1,0,92*,22,-1
SMILES,Wee1 stabilizer,Runt-CBFb FRET,RanGTP-Imp inh,KLK7 zymogen act,Runt-SMMHC FRET,AI-2 QS modul,Wee1 stab conf
Cc1ccc(NC(=O)c2noc3c2CCCCC3)cc1C,13*,0,4,0,1,14,1
O=C(COC(=O)CNS(=O)(=O)c1cccc(Br)c1)NC(=O)Nc1ccc2c(c1)OCCO2,1,-2,.,0,5,.,.
COc1ccccc1C(=O)N1CCC2CCN(C(=O)OC(C)(C)C)C2C1 (configuration not stated),.,.,.,0,.,.,.
COc1cc(SC)ccc1C(=O)Nc1ccc2c(c1)OCO2,13*,1,-2,0,2,15,3
COC(=O)c1ccccc1NC(=O)CCNC(=O)Cn1cnc2ccccc2c1=O,1,-1,3,0,0,-4,.
CCOC(=O)C1=CN(Cc2ccco2)S(=O)(=O)N(C)C1CC (configuration not stated),.,.,.,1,.,.,.
Cn1c2c(c(=O)n(C)c1=O)C(CC(=O)Nc1ccc(F)cc1)C(=O)N2 (configuration not stated),11*,.,3,0,3,16,0
Cc1cc2nc(-c3cccc(NC(=O)c4ccc(Br)o4)c3C)oc2cc1C,14*,0,-5,-4,0,27,0
CN(C)C(CNc1ncnc2sc3c(c12)CCCCC3)c1ccco1 (configuration not stated),34*,0,5,0,1,29,5
O=C1CSC(c2ccccc2F)N1 (configuration not stated),3,5,4,0,-6,0,.
O=c1c2cc(N3CCOCC3)ccc2[nH]c(=S)n1Cc1cccc(Cl)c1,0,0,9,-1,-8,27,.
Cc1ccc(C(=O)COC(=O)c2ccco2)cc1C,.,.,0,-1,.,13,.
Nc1[nH]n(-c2ccccc2)c(=O)c1N=Nc1ccc2c(c1)OCO2,12*,7,-2,1,-8,18,-2
O=C(O)Cn1nnc(-c2ccc(OCc3ccccc3)cc2)n1,.,.,2,1,.,29,.
CCc1cccc(C)c1NC(=S)N(CCN(C)C)C(C)c1cccnc1 (configuration not stated),0,-2,2,0,-3,14,.
CCCN(CC1CC1)C(=O)CSc1nnc(-c2cc(-c3cccs3)nc3ccccc23)o1,19*,-1,2,-3,9,28,-2
COc1ccccc1OCC(=O)n1cc(C(=O)c2cc(Cl)cc(Cl)c2O)cn1,1,-10,-5,0,-25,35,.
CN(Cc1c(F)cccc1Cl)c1ccc(S(=O)(=O)N2CCOCC2)cn1,12*,-2,-7,0,0,19,3
CCC(C)[C@H](NC(=O)N1CCN(c2cccc(C(F)(F)F)c2)CC1)C(=O)OC (some centres not stated),12*,-4,-3,0,-7,2,3
